PMC6759879 (Journal of the American Heart Association: Cardiovascular …, 2019)

How the values were obtained:
[1] = system: Cx43 CT; experiment: EDC cross‐linking of kinase reaction mixtures, Cx43 CT; format: binding; conditions: peptide at 5, 10 and 25 μmol/L, streptavidin labeling
How it was run: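 Kinase mixture as in the PKCε assay, but in 20 mmol/L MOPS pH 7.2 with 30 μg/mL Cx43 CT substrate and varied peptide, 15 min at 37°C. EDC added to 20 mmol/L final and left 1 h at room temperature. Stopped with LDS buffer and boiled 5 min. Run on 18% gels, then Coomassie-stained (bands excised for MS/MS) or blotted for biotin with HRP‑NeutrAvidin.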

[2] = system: Cx43 CT‐KK/QQ; experiment: Surface plasmon resonance, immobilized biotin-peptides, Cx43 CT‐KK/QQ analyte; format: binding; conditions: analyte 0.5 to 15 μmol/L, reverse control peptide subtracted, mean of 3 runs
How it was run: (§1)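 Biotin-peptides are immobilized at equal RU on a streptavidin chip in HEPES/EDTA/NaCl/Tween‑20, pH 7.4. Analyte is Cx43 CT (wild type or KK/QQ) with GST removed by PreScission protease, injected at several concentrations in random order in 10 mmol/L HEPES, 100 mmol/L NaCl pH 7.4 at 30 μL/min. Regeneration: 50 mmol/L NaOH/1 mol/L NaCl. Biotin-reversed-sequence reference subtracted; mean of 3 runs.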

[3] = system: Cx43 CT KK/QQ mutant substrate; experiment: PKCε phosphorylation assay with Cx43 CT KK/QQ mutant substrate; format: biochemical; conditions: biotin‐αCT1 20 μmol/L
How it was run: (§2)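 PKCε (400 ng/mL, prediluted in HEPES/CHAPS/DTT buffer) is used with wild-type or KK/QQ Cx43‑CT (aa 255–382) substrate at 14 μg/mL, plus peptide. Incubated 12 min at 37°C, quenched in LDS, blotted for pS368, stripped, reprobed for total Cx43. % phosphorylation normalized to PKC+ no-peptide control.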

[4] = system: PKCε phosphorylation of Cx43‐CT substrate at Ser368; experiment: PKCε Cx43 CT S368 phosphorylation assay; format: biochemical; conditions: Western blot pS368/total Cx43; biotin-tagged peptides
How it was run: as §2

[5] = target: Cx43 CT (amino acids 255–382) (Rattus norvegicus, UniProt P08050); experiment: Surface plasmon resonance, immobilized biotin-peptides, Cx43 CT analyte; format: binding
Sequence of Cx43 CT (amino acids 255–382) (P08050 255-382): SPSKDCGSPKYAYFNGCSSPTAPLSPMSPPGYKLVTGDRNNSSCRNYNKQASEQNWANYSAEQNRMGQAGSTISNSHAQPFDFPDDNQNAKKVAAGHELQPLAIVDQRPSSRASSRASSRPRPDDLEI
How it was run: as §1

[6] = system: ZO‐1 PDZ2; experiment: Protein thermal shift assay, ZO‐1 PDZ2; format: binding; conditions: 500 μg/mL GST‐PDZ2, 25 to 100 μmol/L peptide, PBS pH 7.4, SYPRO Orange, N=6
How it was run: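 Recombinant GST–PDZ2 (500 μg/mL) is mixed with 25–100 μmol/L peptide in PBS pH 7.4 with SYPRO Orange at 8× final. Melt runs from 25°C to 95°C in 0.05 °C/s steps on a real-time PCR instrument, ROX channel, no quencher. Tm is compared against unliganded protein. Six independent runs.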

[7] = system: ZO‐1 PDZ2 domain; experiment: EDC zero-length cross‐linking to GST ZO‐1 PDZ domains; format: binding; conditions: biotin‐tagged peptide at 5, 25 and 50 μmol/L, NeutrAvidin labeling
How it was run: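 Direct coupling uses purified GST–ZO‑1 PDZ fusion protein from IPTG-induced BL21 at 50 μg/mL with biotinylated peptide in PBS pH 7.5. They react 1 h at room temperature before EDC is added. The mixture is boiled in LDS buffer, run on 18% SDS‑PAGE and blotted for GST or with NeutrAvidin‑HRP by chemiluminescence.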

| Sequence | Cx43 CT KK/QQ mutant binding to immobilized biotin-peptide (SPR response) [2] | Cx43 S368 phosphorylation versus PKCε+plus control (in words) [4] | further results |
| --- | --- | --- | --- |
| RQPKIWFPNRRKPWKK LPAARIAPR [Peptide M4] |  |  | Cross‐linking to Cx43 CT by EDC [1]: no evidence of cross‐linking |
| RQPKIWFPNRRKPWKK RPRPAALAI [Peptide M1] | minimal interaction | did not increase Cx43 S368 phosphorylation | Phosphorylation of Cx43 CT KK/QQ mutant substrate [3]: Neither αCT1 nor M1 prompted an increase in phosphorylation; Cx43 CT binding to immobilized biotin-peptide (SPR response) ([5]; analyte 0.5 to 15 μmol/L, reverse control peptide subtracted, mean of 3 runs): loss of Cx43 CT binding competence |
| RQPKIWFPNRRKPWKK RPRPAALEI [Peptide M2] | minimal interaction | did not increase Cx43 S368 phosphorylation |  |
| RQPKIWFPNRRKPWKK RPRPDDLBI [Peptide M3] | minimal interaction | did not increase Cx43 S368 phosphorylation | Change of ZO‐1 PDZ2 melt temperature (Tm) [6]: evidence of significant interaction; SPR binding kinetics with Cx43 CT (in words) ([5]; inspection of SPR curves): higher initial on rate |
| RQPKIWFPNRRKPWKK RPRPDDLE [αCT1‐I] |  | significant increase in PKCε‐mediated phosphorylation of Cx43 CT | Interaction with ZO‐1 PDZ2 by EDC cross‐linking [7]: incompetent to interact with the ZO‐1 PDZ2 domain |
